In PMC4111568 (Bioorganic & medicinal chemistry, 2011):

Tested on: CWR22rv-1 cells
Experiment: Cell death of CWR22rv-1 prostate cancer cells
Type: cell-based, human
Details: 25 μM, after 24 h
Summary of the method: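 CWR22Rv1 cells were seeded at 300,000 cells/well in RPMI 1640 with 10% FBS, 2.5 mM L-glutamine and penicillin-streptomycin at 37 °C, 5% CO2, then serum-starved overnight. Test compound (DMSO stock, diluted in serum-free RPMI) was applied in triplicate for 24–72 h. Cells were trypsinised, fixed in 70% ethanol, treated with RNase (5 μg/mL), stained with propidium iodide (50 μg/mL), and DNA content/cell-cycle fractions were measured by flow cytometry.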

CCCCCCCC(O)(C(N)=O)c1cccc(Cl)c1 (racemic) [(±)-1, 2-(3-chlorophenyl)-2-hydroxynonanamide]
cell death: marginal effects
